According to ChEMBL document CHEMBL4138310 (J Med Chem, 2018):

Assays:
[1] = tested on: Human immunodeficiency virus 1; test: Antiviral activity against wild-type HIV1 pNL4-3 infected in human MT4 cells assessed as inhibition of virus-induced cytopathic effect after 5 days in presence of 50 % of human serum by MTT assay; format: functional, organism-based; conditions: Human immunodeficiency virus 1, pNL4-3, MT4, 120 h
Outline: (§1)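 MT-4 cells inoculated with HIV-1 pNL4-3, then given an equal volume of compound at several concentrations in 1% DMSO solution with 10% FBS. Incubated 5 days at 37 °C in CO2, in triplicate. MTT read by optical density, percent reduction of cytopathic effect calculated, and EC50 fitted to the median-effect equation. Values averaged over n = 3; the 50% human serum condition was run alongside.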

[2] = molecular target: Protease (Human immunodeficiency virus 1) (UniProt Q9YQ12); test: Inhibition of recombinant HIV1 protease at 1 nM using H-Lys-Ala-Arg-Val-Tyr-Phe(p-NO2)-Glu-Ala-Nle-NH2 as substrate preincubated for 5 mins followed by substrate addition measured after 3 hrs by fluorescence-based assay
Outline: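 Recombinant HIV-1 protease (40 ng/mL stock in pH 5.0 acetate/EDTA/NaCl/2-mercaptoethanol/NP-40/glycerol) mixed with inhibitor (10 nM solution in DMSO) in 200 mM MES-NaOH pH 5.5 with 2 mM DTT, 2 mM EDTA and 1 M NaCl. Preincubated 5 min at 37 °C, then 1.0 mM substrate solution added and incubated 3 h at 37 °C. Stopped with 1 N HCl. The Lys-Ala-Arg-Val-Tyr-OH product was quantified by RP-HPLC with fluorescence (Ex 275, Em 305 nm). Single determination.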

[3] = tested on: Human immunodeficiency virus 1; test: Antiviral activity against wild-type HIV1 pNL4-3 infected in human MT4 cells assessed as inhibition of virus-induced cytopathic effect after 5 days in absence of human serum by MTT assay; format: functional, organism-based; conditions: Human immunodeficiency virus 1, pNL4-3, MT4, 120 h; outline: as §1
[4] = tested on: Human immunodeficiency virus 1; test: Ratio of EC50 for wild-type HIV1 pNL4-3 infected in human MT4 in presence of 50% of human serum to EC50 for wild-type HIV-1 pNL4-3 infected in human MT4 in absence of human serum; format: functional
Outline: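 Serum binding effect calculated as the pNL4-3 EC50 in 50% human serum divided by the EC50 in 0% serum, using MT-4 cytopathic-effect MTT assays run for 5 days at 37 °C.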

[5] = Ratio of EC50 for inhibition of protease L10F/V32I/M46I/I47V/Q58E/I84V mutant in HIV1 A17 infected in human MT4 cells to EC50 for wild-type HIV-1 pNL4-3 infected in human MT4 cells; format: functional, Human immunodeficiency virus 1
Outline: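 Ratio of EC50 values from MT-4 cytopathic-effect MTT assays (5 days, 37 °C, triplicate, median-effect fit). Numerator is LPV-resistant strain A1711, denominator is wild-type HIV-1 pNL4-3.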

[6] = Cytotoxicity against human MT4 cells after 5 days by MTT assay; format: cell-based; conditions: read-out: TD50
Outline: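 Uninfected MT-4 cells given compound at several concentrations in 1% DMSO solution with 10% FBS. Incubated 5 days at 37 °C in CO2, in triplicate. Viability read by MTT optical density, with TD50 taken as the cytotoxic measure.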

[7] = tested on: Human immunodeficiency virus 1; test: Antiviral activity against wild-type HIV1 pNL4-3 infected in CMVdeltaR8.91 transfected 293T cells after 48 hrs by lentiviral vector-based luciferase reporter gene assay; format: functional, organism-based; conditions: Human immunodeficiency virus 1, pNL4-3, HEK-293T
Outline: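 pNL4-3-based luciferase reporter lentiviral vector made by transfecting 293T cells with pCMV-ΔR8.91 (wild-type or V32I/L33F/I54M/V82I or V32I/L33F/I54M/I84V protease) plus luciferase transfer and envelope plasmids, with or without inhibitor. After 48 h, fresh 293T cells infected with vector. IC50 for suppression of luciferase transduction taken from dose-response curve.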

[8] = Ratio of EC50 for inhibition of HIV1 A17 protease L10F/V32I/M46I/I47V/Q58E/I84V mutant infected in human MT4 cells to EC50 for wild-type HIV-1 3B infected in human MT4 cells; format: functional, Human immunodeficiency virus 1
[9] = tested on: Human immunodeficiency virus 1; test: Antiviral activity against wild-type HIV1 3B infected in human MT4 cells assessed as inhibition of virus-induced cytopathic effect after 5 days by MTT assay; format: functional, organism-based; conditions: Human immunodeficiency virus 1, 3B, MT4, 120 h
[10] = tested on: Human immunodeficiency virus 1; test: Antiviral activity against wild-type HIV1 3B infected in human MT4 cells assessed as inhibition of virus-induced cytopathic effect after 5 days in presence of 50 % of human serum by MTT assay; format: functional, organism-based; conditions: Human immunodeficiency virus 1, 3B, MT4, 120 h
[11] = tested on: Human immunodeficiency virus 1; test: Ratio of EC50 for wild-type HIV1 3B infected in human MT4 in presence of 50% of huma serum to EC50 for wild-type HIV-1 3B infected in human MT4 in absence of human serum; format: functional
[12] = tested on: Human immunodeficiency virus 1; test: Antiviral activity against wild-type HIV1 3B infected in human MT4 cells assessed as inhibition of virus-induced cytopathic effect after 5 days in absence of human serum by MTT assay; format: functional, organism-based; conditions: Human immunodeficiency virus 1, 3B, MT4, 120 h
[13] = tested on: Human immunodeficiency virus 1; test: Ratio of EC50 for wild-type HIV1 3B infected in human MT4 in presence of 50% of huma serum to EC50 for wild-type HIV-1 pNL4-3 infected in human MT4 in absence of human serum; format: functional
Outline: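 Serum binding effect: EC50 measured with 50% human serum divided by EC50 measured without serum. Each EC50 came from protection of MT-4 cells from HIV-induced cytopathic effect. Infected cells were exposed to several compound concentrations in 1% DMSO with 10% FBS for 5 days at 37 °C in triplicate, read by MTT optical density, and fitted to a median-effect equation.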

Compound	EC50 [1] [nM]	inhibition [2] [%]	EC50 [3] [nM]	Ratio EC50 [4]	other results
Cc1ccccc1CNC(=O)[C@H]1N(C(=O)[C@@H](O)[C@H](Cc2ccccc2)NC(=O)[C@@H](NC(=O)COc2cccc3cnccc23)[C@H]2CCOC2)CSC1(C)C	4350	97	21	207	
Cc1ccccc1CNC(=O)[C@H]1N(C(=O)[C@@H](O)[C@H](Cc2ccccc2)NC(=O)[C@@H](NC(=O)c2ccc3ccccc3n2)[C@H]2CCOC2)CSC1(C)C	411	96	< 3	>137	
Cc1ccccc1CNC(=O)[C@H]1N(C(=O)[C@@H](O)[C@H](Cc2ccccc2)NC(=O)[C@@H](NC(=O)c2cnc3ccccc3n2)[C@@H]2CCOC2)CSC1(C)C	131	86	12	11	
Cc1cccc(C)c1CNC(=O)[C@H]1N(C(=O)[C@@H](O)[C@H](Cc2ccccc2)NC(=O)[C@@H](NC(=O)COc2cccc(N(C)C)c2)[C@H]2CCOC2)CSC1(C)C	15	97	< 3	>5	Ratio EC50 [5]: >55; CC50 at 120 h [6]: 60000 nM
CN(C)c1cccc(OCC(=O)N[C@H](C(=O)N[C@@H](Cc2ccccc2)[C@H](O)C(=O)N2CSC(C)(C)[C@H]2C(=O)N[C@H]2c3ccccc3C[C@H]2O)[C@H]2CCOC2)c1	79	95	4	20	
COc1cccc2cc(C(=O)N[C@@H](CC(N)=O)C(=O)N[C@@H](Cc3ccccc3)[C@H](O)C(=O)N3CSC(C)(C)[C@H]3C(=O)NCc3c(C)cccc3C)oc12		96	60		Ratio EC50 [5]: 1.4
CC(C)CN(C[C@@H](O)[C@H](Cc1ccccc1)NC(=O)O[C@H]1CO[C@H]2OCC[C@H]21)S(=O)(=O)c1ccc(N)cc1					EC50 [7]: 0.82 nM
Cc1cccc(C)c1CNC(=O)[C@H]1N(C(=O)[C@@H](O)[C@H](Cc2ccccc2)NC(=O)[C@@H](NC(=O)c2cc3ccccc3o2)[C@H]2CCOC2)CSC1(C)C	90	97	12	7.5	Ratio EC50 [5]: 57; CC50 at 120 h [6]: 38000 nM
C=C(C)CNC(=O)[C@H]1N(C(=O)[C@@H](O)[C@H](Cc2ccccc2)NC(=O)[C@@H](NC(=O)COc2cccc(N(C)C)c2)[C@H]2CCOC2)CSC1(C)C	49	97	7	7	
Cc1cccc(C)c1CNC(=O)[C@H]1N(C(=O)[C@@H](O)[C@H](Cc2ccccc2)NC(=O)[C@H](CC(N)=O)NC(=O)c2cc3ccccc3o2)CSC1(C)C		97			Ratio EC50 [8]: 1.6; EC50 [9]: 38 nM
Cc1ccccc1CNC(=O)[C@H]1N(C(=O)[C@@H](O)[C@H](Cc2ccccc2)NC(=O)[C@@H](NC(=O)c2ccc3ccccc3n2)[C@@H]2CCOC2)CSC1(C)C	602	69	26	23	
Cc1cccc(C)c1OCC(=O)N[C@@H](Cc1ccccc1)[C@@H](O)C[C@H](Cc1ccccc1)NC(=O)[C@H](C(C)C)N1CCCNC1=O [LOPINAVIR]					CC50 at 120 h [6]: > 10000 nM
Cc1cccc(C)c1CNC(=O)[C@H]1N(C(=O)[C@@H](O)[C@H](Cc2ccccc2)NC(=O)[C@@H](NC(=O)COc2cccc(Nc3ccccc3)c2)[C@H]2CCOC2)CSC1(C)C	103	93	5	21	Ratio EC50 [5]: 45; CC50 at 120 h [6]: 39000 nM
COc1cccc2cc(C(=O)N[C@H](C(=O)N[C@@H](Cc3ccccc3)[C@H](O)C(=O)N3CSC(C)(C)[C@H]3C(=O)NCc3c(C)cccc3C)C(C)C)oc12		95			Ratio EC50 [8]: >103; EC50 [9]: < 3 nM
CN(C)c1cccc(OCC(=O)N[C@H](C(=O)N[C@@H](Cc2ccccc2)[C@H](O)C(=O)N2CSC(C)(C)[C@H]2C(=O)N[C@H]2CCc3ccccc32)[C@H]2CCOC2)c1	30	97	5	6	
CN(C)c1cccc(OCC(=O)N[C@H](C(=O)N[C@@H](Cc2ccccc2)[C@H](O)C(=O)N2CSC(C)(C)[C@H]2C(=O)NC/C=C\CO)[C@H]2CCOC2)c1	2050	94	567	3.6	
CSC[C@H](NC(=O)COc1cccc2cnccc12)C(=O)N[C@@H](Cc1ccccc1)[C@H](O)C(=O)N1CSC[C@H]1C(=O)NC(C)(C)C		14			EC50 [10]: 2880 nM; Ratio EC50 [11]: 16; EC50 [12]: 176 nM
Cc1cccc(C)c1CNC(=O)[C@H]1N(C(=O)[C@@H](O)[C@H](Cc2ccccc2)NC(=O)[C@@H](NC(=O)COc2cccc3cnccc23)[C@H]2CCOC2)CSC1(C)C	143	98	60	2.4	
CN(C)c1cccc(OCC(=O)N[C@H](C(=O)N[C@@H](Cc2ccccc2)[C@H](O)C(=O)N2CSC(C)(C)[C@H]2C(=O)NC2CCCC2)[C@H]2CCOC2)c1	103	93	10	10	
Cc1cccc(C)c1CNC(=O)[C@H]1N(C(=O)[C@@H](O)[C@H](Cc2ccccc2)NC(=O)[C@@H](NC(=O)c2cc3ccccc3o2)C(C)C)CSC1(C)C		93			Ratio EC50 [8]: 61; EC50 [9]: 18 nM
C=CCNC(=O)[C@H]1N(C(=O)[C@@H](O)[C@H](Cc2ccccc2)NC(=O)[C@@H](NC(=O)COc2cccc(N(C)C)c2)[C@H]2CCOC2)CSC1(C)C	190	95	8	24	
Cc1ccccc1CNC(=O)[C@H]1N(C(=O)[C@@H](O)[C@H](Cc2ccccc2)NC(=O)c2cccc(O)c2C)CSC1(C)C		48	60		EC50 [10]: 114 nM; Ratio EC50 [13]: 2; Ratio EC50 [5]: 46; CC50 at 120 h [6]: 23000 nM
Cc1cccc(C)c1CNC(=O)[C@H]1N(C(=O)[C@@H](O)[C@H](Cc2ccccc2)NC(=O)[C@@H](NC(=O)c2cc(=O)c3ccccc3o2)[C@H]2CCOC2)CSC1(C)C	115	98	5	23	
Cc1ccccc1CNC(=O)[C@H]1N(C(=O)[C@@H](O)[C@H](Cc2ccccc2)NC(=O)[C@@H](NC(=O)c2cnc3ccccc3n2)[C@H]2CCOC2)CSC1(C)C	84	97	4	21	Ratio EC50 [5]: 24; CC50 at 120 h [6]: 10000 nM
